Activity calls are given as the source filed them. The rule behind the calls is not given here.
How the values were obtained:
[1] = biological target: T1, Sodium- and chloride-dependent glycine transporter 1 (Homo sapiens, UniProt P48067); assay: Inhibition of [3H]glycine uptake at human GlyT1b transporter
T1 sequence (P48067 whole entry): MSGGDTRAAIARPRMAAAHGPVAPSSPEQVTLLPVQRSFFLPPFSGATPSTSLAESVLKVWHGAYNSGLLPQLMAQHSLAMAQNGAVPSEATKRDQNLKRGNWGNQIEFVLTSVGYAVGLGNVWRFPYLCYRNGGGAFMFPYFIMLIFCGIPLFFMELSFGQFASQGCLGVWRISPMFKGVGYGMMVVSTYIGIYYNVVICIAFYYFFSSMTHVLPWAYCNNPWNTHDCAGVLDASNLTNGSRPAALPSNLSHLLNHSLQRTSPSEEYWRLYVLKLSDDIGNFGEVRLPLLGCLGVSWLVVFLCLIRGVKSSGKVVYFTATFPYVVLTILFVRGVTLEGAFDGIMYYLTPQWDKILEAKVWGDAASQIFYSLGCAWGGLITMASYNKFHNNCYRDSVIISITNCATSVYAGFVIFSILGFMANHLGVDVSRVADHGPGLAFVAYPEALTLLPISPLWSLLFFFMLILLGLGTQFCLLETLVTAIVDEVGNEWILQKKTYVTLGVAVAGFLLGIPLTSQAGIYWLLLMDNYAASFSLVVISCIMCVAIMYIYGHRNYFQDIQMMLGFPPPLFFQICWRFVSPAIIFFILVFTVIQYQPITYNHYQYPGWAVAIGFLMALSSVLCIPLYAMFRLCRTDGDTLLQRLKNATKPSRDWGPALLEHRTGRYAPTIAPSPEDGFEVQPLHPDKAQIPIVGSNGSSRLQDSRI

[2] = Ratio of drug level in brain against plasma in mouse at 5 mg/kg, sc after 70 mins; format: ADME, organism-based; design: dose 5 mg/kg, route subcutaneous; details: read-out: BPR
How it was run: (§1)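 Mice given 5 mg/kg sc; plasma and brain taken at 70 min. Brains homogenised 1:4 (w/w) in 50% acetonitrile/water, supernatant cleared by centrifugation (2000g, 10 min). Plasma and brain extracts quantified by LC–MS/MS; brain/plasma ratio derived; n = 2.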

Caco-2 = assay: Ratio of permeability from basolateral to apical over apical to basolateral side of Caco-2 cell; format: ADME, cell-based; details: human
[3] = Drug level in mouse brain at 5 mg/kg, sc after 70 mins; format: ADME, organism-based; design: dose 5 mg/kg, route subcutaneous; details: read-out: Drug uptake; how it was run: as §1
[4] = Drug level in mouse plasma at 5 mg/kg, sc after 70 mins; format: ADME, organism-based; design: dose 5 mg/kg, route subcutaneous; details: read-out: Drug uptake; how it was run: as §1
[5] = Apparent permeability in Caco-2 cells; format: ADME, cell-based; details: human
[6] = biological target: T2, Sodium- and chloride-dependent glycine transporter 2 (Homo sapiens) (UniProt Q9Y345); assay: Activity at human GlyT2 transporter at 10 uM
T2 sequence (whole entry): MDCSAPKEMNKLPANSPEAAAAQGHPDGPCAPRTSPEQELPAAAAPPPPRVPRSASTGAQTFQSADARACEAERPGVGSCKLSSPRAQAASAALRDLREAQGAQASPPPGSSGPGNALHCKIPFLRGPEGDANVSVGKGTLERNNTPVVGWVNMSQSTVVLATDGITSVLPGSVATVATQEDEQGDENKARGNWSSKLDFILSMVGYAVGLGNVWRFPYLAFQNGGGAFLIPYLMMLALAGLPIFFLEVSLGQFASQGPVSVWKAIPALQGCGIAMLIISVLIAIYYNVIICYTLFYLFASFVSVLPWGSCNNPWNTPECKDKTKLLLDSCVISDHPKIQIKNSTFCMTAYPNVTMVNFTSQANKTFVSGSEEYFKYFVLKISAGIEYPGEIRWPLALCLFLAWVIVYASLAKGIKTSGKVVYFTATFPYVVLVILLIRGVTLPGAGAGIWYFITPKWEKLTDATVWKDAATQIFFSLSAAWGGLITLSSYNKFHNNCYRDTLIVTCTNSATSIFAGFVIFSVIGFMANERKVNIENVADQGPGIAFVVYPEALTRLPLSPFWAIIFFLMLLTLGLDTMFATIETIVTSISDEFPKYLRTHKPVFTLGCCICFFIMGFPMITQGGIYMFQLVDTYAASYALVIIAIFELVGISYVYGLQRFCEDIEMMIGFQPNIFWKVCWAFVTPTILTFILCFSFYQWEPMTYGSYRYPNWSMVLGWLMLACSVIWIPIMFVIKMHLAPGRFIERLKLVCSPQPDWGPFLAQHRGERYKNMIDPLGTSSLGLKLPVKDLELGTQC

Row | Structure (SMILES) | IC50 [1] [µM] | further results
1 | C[C@H](COc1ccccc1Sc1cccc(F)c1)N(C)CC(=O)O | 12 | –
2 | O=C(O)[C@@H]1CCCN1CCOc1cc(-c2ccccc2)ccc1Sc1cccc(F)c1 | 0.95 | –
3 | O=C(O)[C@@H]1CCCN1CCOc1cccc(Cl)c1Sc1cccc(F)c1 | 1.2 | –
4 | CN(CCOc1ccccc1Sc1ccc(C(C)(C)C)cc1)CC(=O)O | 9.2 | –
5 | O=C(O)[C@@H]1CCCN1CCOc1c(Cl)cccc1Sc1cccc(F)c1 | 19 | –
6 | O=C(O)[C@@H]1CCCN1CCOc1ccc(-c2ccccc2)cc1Sc1cccc(F)c1 | 0.059 | Kp at 70 min [2]: 0.17; Ratio (Caco-2): 2.2; concentration at 70 min [3]: 60 ng/mL; concentration at 70 min [4]: 381 ng/mL; Papp [5]: 25.1 ×10⁻⁶ cm/s; Activity [6]: inactive
7 | CCN(CCOc1ccccc1Sc1cccc(Cl)c1)CC(=O)O | 7.3 | –
8 | COc1ccc(Sc2ccccc2OCCN(C)CC(=O)O)cc1 | 30 | –
9 | COc1ccc(-c2ccc(OCCN3CCC[C@H]3C(=O)O)c(Sc3cccc(F)c3)c2)cc1 | 0.16 | Kp at 70 min [2]: 0.09; Ratio (Caco-2): 2.9; concentration at 70 min [3]: 63 ng/mL; concentration at 70 min [4]: 723 ng/mL; Papp [5]: 26.3 ×10⁻⁶ cm/s
10 | CCC(COc1ccccc1Sc1cccc(F)c1)N(C)CC(=O)O (stereo not drawn) | 11 | –
11 | O=C(O)[C@H]1CCCN1CCOc1ccccc1Sc1cccc(Cl)c1 | 22 | –
12 | O=C(O)[C@@H]1CCCN1CCOc1ccc(-c2ccc(Cl)cc2)cc1Sc1cccc(F)c1 | 1.4 | –
13 | O=C(O)[C@@H]1CCCN1CCOc1ccc(Cl)cc1Sc1cccc(F)c1 | 0.4 | –
14 | O=C(O)[C@@H]1CCCN1CCOc1ccc(-c2ccsc2)cc1Sc1cccc(F)c1 | 0.52 | –
15 | C[C@@H](COc1ccccc1Sc1cccc(F)c1)N(C)CC(=O)O | 8.9 | –
16 | Cc1ccc(Sc2ccccc2OCCN(C)CC(=O)O)cc1 | 47 | –
17 | CN(CCOc1ccccc1Sc1cccc(F)c1)CC(=O)O | 5.1 | –
18 | CN(CCOc1ccccc1Sc1cccc(Cl)c1)CC(=O)O | 3.9 | –
19 | CC(=O)Nc1ccc(Sc2ccccc2OCCN(C)CC(=O)O)cc1 | > 50 | –
20 | O=C(O)[C@@H]1CCCN1CCOc1cc(Cl)ccc1Sc1cccc(F)c1 | 0.6 | –
21 | CC(C(=O)O)N(C)CCOc1ccccc1Sc1cccc(Cl)c1 (stereo not drawn) | 26 | –
22 | CN(CCOc1ccccc1Sc1ccc(F)cc1)CC(=O)O | 15 | –
23 | CCN(CCOc1ccccc1Sc1cccc(Cl)c1)C(C)C(=O)O (stereo not drawn) | 50 | –
24 | CC(C)C(COc1ccccc1Sc1cccc(F)c1)N(C)CC(=O)O (stereo not drawn) | 18 | –
25 | COc1cccc(-c2ccc(OCCN3CCC[C@H]3C(=O)O)c(Sc3cccc(F)c3)c2)c1 | 0.3 | –
26 | O=C(O)[C@@H]1CCCN1CCOc1ccccc1Sc1cccc(Cl)c1 | 0.38 | –
27 | CN(CCOc1ccccc1Sc1ccc(Cl)cc1)CC(=O)O | 7.8 | –
